Several values for one entry are separate records, joined by “and”; a condition that tells them apart may be missing. Equal entries are not always repeated.

Assay [1] is filed under the species Canis familiaris. Put plainly: (§1) In vitro electrophysiological evaluation in canine cardiac occurred is 100. The assay is classed as functional. The following applies: Canis lupus familiaris; Heart.
Assay [2] is filed under the species Canis familiaris. The assay can be described thus: In vitro electrophysiological evaluation in canine cardiac Purkinje fibres reported as percent change Vmax at 10 uM at concentration range of 5-100 uM; Minimal (<10% decrease or increase in Vmax). The assay is classed as functional. The following applies: Canis lupus familiaris, Purkinje fiber.
The species entered for assay [3] is Canis familiaris. The assay can be described thus: In vitro electrophysiological evaluation in canine cardiac Purkinje fibres reported as percent change Vmax at 10 uM at concentration range of 0.1-100 uM; Minimal (<10% decrease or increase in Vmax). The class given is functional, organism-based. The following applies: Canis lupus familiaris, Purkinje fiber. Put shortly:
(§2)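 Canine cardiac Purkinje fibres, intracellular microelectrode recording, paced at a basic cycle length of 1 s. APD95 and Vmax read simultaneously. Compound: 10 mM stock in deionized water, diluted into Tyrode's solution, tested over the stated concentration range. Each fibre used once as its own control. Result is % change from control, given at 10 µM or as the maximum with its concentration. M = <10% decrease or an increase in Vmax.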

The species named for assay [4] is Canis familiaris. The assay can be described thus: In vitro electrophysiological evaluation in canine cardiac Purkinje fibres reported as percent change Vmax at 10 uM at concentration range of 1-30 uM; Minimal (<10% decrease or increase in Vmax). The assay is classed as functional. As to conditions: Canis lupus familiaris, Purkinje fiber.
For assay [5], the species on record is Canis familiaris. Put plainly: In vitro electrophysiological evaluation in canine cardiac Purkinje fibres reported as maximum percent change Vmax concentration range of 0.1-100 uM; Minimal (<10% decrease or increase in Vmax). The class given is functional. The following applies: Canis lupus familiaris; Purkinje fiber. Put shortly: as §2
For assay [6], the species on record is Canis familiaris. Put plainly: (§3) In vitro electrophysiological activity in canine cardiac occurred is 100. The assay is classed as functional, Canis lupus familiaris, Heart.
For assay [7], the species on record is Canis familiaris. Put plainly: In vitro electrophysiological evaluation in canine cardiac ventricular muscle reported as % change for the functional refractory period (FRP) at 10 uM at concentration range of 0.1-100 uM. Also noted: species or system Canis lupus familiaris, Muscle tissue. The method in brief:
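Canine right ventricle and papillary muscle strips in oxygenated Tyrode's solution, fitted with stimulating and recording electrodes. The extra-stimulus conduction-interval method was adapted for in vitro use. FRP and CT were read from a conduction-interval curve before and after various compound concentrations, and expressed as percent change from control. Compounds were taken from 10 mM deionized-water stock into Tyrode's. Each strip was used once as its own control.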

Assay [8] is filed under the species Canis familiaris. The assay can be described thus: In vitro electrophysiological evaluation in canine cardiac ventricular muscle reported as maximum % change for conduction time(CT) at 0.1-100 uM concentration range; Minimal (<10% decrease or increase in […]). The assay is classed as functional, Canis lupus familiaris, Muscle tissue. The method in brief: (§4)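 Canine right ventricular/papillary muscle strips in oxygenated Tyrode's, extracellular extra-stimulus conduction-interval method. FRP and CT are read from conduction-interval curves before and during rising concentrations. Compound is a 10 mM aqueous stock diluted into Tyrode's. Each strip is used once as its own control. Readouts are percent change from control at 10 μM, plus the maximum change with its concentration.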

The species entered for assay [9] is Canis familiaris. Put plainly: In vitro electrophysiological evaluation in canine cardiac ventricular muscle reported as % change for conduction time(CT) at 10 uM at 0.1-100 uM concentration range; Minimal (<10% decrease or increase in […]). The class given is functional, Canis lupus familiaris, Muscle tissue. Put shortly:
as §4

The species entered for assay [10] is Canis familiaris. The assay can be described thus: In vitro electrophysiological evaluation in canine cardiac Purkinje fibres reported as % change for action potential duration at a concentration of 10 uM. The assay is classed as functional, Canis lupus familiaris, Purkinje fiber. Put shortly:
as §2

For assay [11], the species on record is Canis familiaris. The assay can be described thus: In vitro electrophysiological evaluation in canine cardiac Purkinje fibres reported as % change for action potential duration at 10 uM at 1-30 uM concentration range. The assay is classed as functional, Canis lupus familiaris, Purkinje fiber. Put shortly:
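Canine cardiac Purkinje fibers, intracellular recording, paced at a basic cycle length of 1 s. APD95 and Vmax are recorded together across cumulative concentrations. Compound is a 10 mM aqueous stock diluted into Tyrode's solution. Each fiber is used once as its own control. Readouts are percent change from control at 10 μM, and the maximum change with the concentration where it occurred.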

The species named for assay [12] is Canis familiaris. The description is as §3. The class given is functional, Canis lupus familiaris, Heart. The source holds these as a separate data set.
Assay [13] is filed under the species Canis familiaris. Described as §3. The class given is functional, Canis lupus familiaris, Heart. This is another data set of the same source.
The species entered for assay [14] is Canis familiaris. Put plainly: In vitro electrophysiological evaluation in canine cardiac ventricular muscle reported as maximum % change for functional refractory period (FRP) at 0.1-100 uM concentration range; concentration at which it occurred is 100. Also noted: species or system Canis lupus familiaris, Muscle tissue.
Assay [15] relates to Canis familiaris. Put plainly: Effective dose administered intravenously to elicit Antiarrhythmic efficacy in anesthetized dogs was reported; Number of animals effective at that dose is 1. The class given is functional, Canis lupus familiaris, Heart. The method in brief: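 Dogs are anesthetized and the chest reopened. Stimulating and recording electrodes go on the myocardium. Reproducible PES-induced sustained VT or VF is confirmed first; SVT is ended by burst pacing and VF by DC countershock. Compound is given iv in 0.9% saline and inducibility retested. A dose counts as effective when SVT/VF cannot be reinduced in two of three animals.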

The species entered for assay [16] is Canis familiaris. The assay is described as §3. The class given is functional, Canis lupus familiaris, Heart. The source holds these as a separate data set.
The species named for assay [17] is Canis familiaris. Described as §1. The class given is functional. As to conditions: Canis lupus familiaris; Heart. The source holds these as a separate data set.
Assay [18] is filed under the species Canis familiaris. Described as §1. The class given is functional. The following applies: Canis lupus familiaris; Heart. This is another data set of the same source.

As for `CCN(CC)CC(=O)Nc1c(C)cccc1C` [LIDOCAINE], the Vmax was -11% in assay [1]; below 10% in assay [2]; below 10% in [3]; below 10% in assay [4]; below 10% in [5]; -42% in assay [17]. Also, in assay [18], the Vmax is -10%. Besides, the APD95 is listed as -48% in assay [6]; -23% in [10]; -30% in [11]; -43% in assay [12]; -43% in assay [13]; -33% in [16]. In addition, the FRP in [7] was 6% and 4% and 2%; in [14] it was 23% and 8% and 18%. Also, the CT in [8] and in [9] was below 10% throughout. Moreover, the Effective dose in assay [15] was 3 mg/kg.

Values taken from ChEMBL document CHEMBL1123566, “Synthesis and cardiac electrophysiological activity of 2- and 3-[(substituted phenyl)alkyl]quinuclidines. Structure-activity relationships” (1987).
